In article PMC5003403 (Clinical breast cancer, 2012):

Legend:
[1] = type: in vivo; details: human, plasma, oral, 25 mg
In short: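 Nine patients took oral 25 mg daily with food from day 1, adding intramuscular 250 mg fulvestrant from day 8 every 28 ± 5 days. Plasma was sampled over 24 h after the day-7 dose and again after about 120 ± 7 days of combination. Samples went into prechilled heparinised tubes on ice, spun at 1000–1200g for 10–15 min at 4°C and held at about −70°C. LC-MS/MS, LLOQ 0.1 ng/mL. Noncompartmental analysis: Cmax by inspection, AUC by linear trapezoid, t1/2 = 0.693/λz.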

[2] = tested on: serum IGF-1 (insulin-like growth factor 1); experiment: Serum IGF-1 levels; type: in vivo, human; details: Day 7 (exemestane alone); mean ± SD; n 23
[3] = tested on: serum IGFBP-3 (IGF-binding protein 3); experiment: Serum IGFBP-3 levels; type: in vivo, human; details: Day 7 (exemestane alone); mean ± SD; n 22
In short: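 Serum was taken at baseline, after 1 week of single-agent oral exemestane 25 mg daily (day 7), and at day 120 (±7). About 5 mL venous blood went into serum separator tubes, clotted for at least 30 min and was centrifuged at 3000 rpm for 10 min. Serum was frozen at −70°C until assay. Day differences were tested by repeated-measures ANOVA.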

AUC(0-t) [1]: 61.7 ± 17.1 ng·h/mL
Cmax [1]: 20.1 ± 7.7 ng/mL
half-life [1]: 7.94 ± 1.32 h
SMILES: C=C1C[C@@H]2[C@H](CC[C@]3(C)C(=O)CC[C@@H]23)[C@@]2(C)C=CC(=O)C=C12 [Exemestane]
IGF-1 serum level [2]: 141 ± 55.1 ng/mL
IGFBP-3 serum level [3]: 5273 ± 1372 ng/mL
